Test [1] is described as follows: Inhibition of cholesterol synthesis in rat myocyte. The settings on record: Ventricular myocyte. The format is functional, cell-based.
The test system of another test is Hepatocyte. Description: Inhibition of cholesterol synthesis in rat hepatocyte. It is filed as functional, cell-based.
The subject of another test is Mus musculus. Description: Inhibition of acute cholesterol synthesis in mouse at 1 mg/kg. The format is functional. The settings on record: for inhibition in vivo at 1 mg/kg: read-out: Inhibition.
Test [2] has as its target T1, 3-hydroxy-3-methylglutaryl-coenzyme A reductase (Homo sapiens, UniProt P04035).
T1 sequence (P04035 whole entry): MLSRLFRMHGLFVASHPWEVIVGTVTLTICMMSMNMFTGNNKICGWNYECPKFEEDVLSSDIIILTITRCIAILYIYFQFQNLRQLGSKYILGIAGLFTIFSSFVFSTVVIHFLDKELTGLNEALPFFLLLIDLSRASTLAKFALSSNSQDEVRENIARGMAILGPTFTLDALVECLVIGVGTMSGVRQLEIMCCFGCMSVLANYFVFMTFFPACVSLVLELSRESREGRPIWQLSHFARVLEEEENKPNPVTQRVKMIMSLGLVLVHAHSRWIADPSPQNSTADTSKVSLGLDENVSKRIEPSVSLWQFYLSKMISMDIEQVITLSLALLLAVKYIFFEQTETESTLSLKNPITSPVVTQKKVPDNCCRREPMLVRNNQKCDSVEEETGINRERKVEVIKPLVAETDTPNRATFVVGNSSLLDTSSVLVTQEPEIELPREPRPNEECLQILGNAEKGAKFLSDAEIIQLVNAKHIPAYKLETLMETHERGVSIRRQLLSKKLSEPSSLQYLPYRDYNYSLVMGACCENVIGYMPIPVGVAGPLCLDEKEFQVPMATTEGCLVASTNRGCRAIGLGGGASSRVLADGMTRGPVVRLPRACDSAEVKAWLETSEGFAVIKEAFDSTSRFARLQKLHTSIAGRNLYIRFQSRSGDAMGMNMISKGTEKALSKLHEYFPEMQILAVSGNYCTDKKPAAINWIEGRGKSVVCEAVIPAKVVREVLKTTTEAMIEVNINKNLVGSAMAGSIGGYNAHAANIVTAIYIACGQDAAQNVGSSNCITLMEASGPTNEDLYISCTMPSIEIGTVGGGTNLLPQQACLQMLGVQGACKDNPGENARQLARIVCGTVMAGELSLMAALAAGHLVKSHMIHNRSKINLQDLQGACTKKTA
The test is described as follows: Inhibition of HMG-CoA reductase.

The nature of test [3]: Reduction in LDL cholesterol on cholestyramine-primed hamster serum at 10 mg/kg, po after 7 days. Also on record: scale not given: the % may be the effect or the level left. The format is functional. A digest of the protocol:
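Cholestyramine-primed hamsters were dosed orally at 10 mg/kg once daily for 7 days. At the end of treatment, serum LDL-C was measured and percent reduction calculated against an untreated control group.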

The source of these data is ChEMBL document CHEMBL1140655, “Design and synthesis of hepatoselective, pyrrole-based HMG-CoA reductase inhibitors” (Bioorg Med Chem Lett, 2007).

As a reminder, the IC50 is the midpoint of a concentration-inhibition curve.

Calls of active or inactive are those of the source. The rule behind the calls is not given here.

Take `CC(C)n1c(CC[C@@H](O)C[C@@H](O)CC(=O)O)c(-c2ccc(F)cc2)c(-c2ccccc2)c1C(=O)Nc1ccc(C(=O)O)cc1`: the IC50 in test [1] was 12600 nM; in the test with Hepatocyte, 0.1 nM; in test [2], 0.3 nM. Also, the inhibition entry in the test on Mus musculus is “inactive”.
For `CC(C)n1c(CC[C@@H](O)C[C@@H](O)CC(=O)[O-])c(-c2ccc(F)cc2)c(-c2ccccc2)c1C(=O)NC1CC1.[Na+]`, the Activity in test [3] is recorded as -24%. Moreover, the results for the IC50 (in test [1]; in the test with Hepatocyte; in test [2]) were 2780 nM, 2 nM and 3.8 nM, respectively. The inhibition in vivo at 1 mg/kg with Mus musculus is 70%.
As to `CC(C)n1c(CC[C@@H](O)C[C@@H](O)CC(=O)O)c(-c2ccc(F)cc2)c(-c2ccc(F)cc2)c1C(=O)Nc1cccc(O)c1`, the values for the IC50 (in test [1]; in the test on Hepatocyte; in test [2]) were 524 nM, 1.2 nM and 0.7 nM, respectively. Further, the inhibition in vivo at 1 mg/kg in the test on Mus musculus was determined as 22%.
Turning to `Cc1cc(CNC(=O)c2c(-c3ccccc3)c(-c3ccc(F)cc3)c(CC[C@@H](O)C[C@@H](O)CC(=O)O)n2C(C)C)nn1C`, the IC50 in test [1] was found to be 3230 nM; in the test on Hepatocyte, 0.9 nM; in test [2] it was 0.6 nM. In addition, the inhibition in vivo at 1 mg/kg in the test with Mus musculus amounted to 19%.
As to `CC(C)NC(=O)c1c(-c2ccccc2)c(-c2ccc(F)cc2)c(CC[C@@H](O)C[C@@H](O)CC(=O)O)n1C(C)C`, the figures for the half-maximal inhibitory concentration (IC50) (in test [1]; in the test with Hepatocyte; in test [2]) were 1930 nM, 1.6 nM and 15 nM, respectively. Moreover, in the test with Mus musculus, the inhibition in vivo at 1 mg/kg amounted to 73%.
As to `CCC(C)(C)C(=O)O[C@H]1C[C@@H](C)C=C2C=C[C@H](C)[C@H](CC[C@@H]3C[C@@H](O)CC(=O)O3)[C@H]21` [SIMVASTATIN], the IC50 in test [1] came to 150 nM; in the test with Hepatocyte it was 1.3 nM.
Turning to `COc1cccc(NC(=O)c2c(-c3ccc(F)cc3)c(-c3ccc(F)cc3)c(CC[C@@H](O)C[C@@H](O)CC(=O)O)n2C(C)C)c1`, the IC50 came to 50 nM in test [1], 0.3 nM in the test with Hepatocyte and 6.6 nM in test [2]. Further, in the test with Mus musculus, the inhibition in vivo at 1 mg/kg turned out to be 54%.
For `CC(C)n1c(CC[C@@H](O)C[C@@H](O)CC(=O)[O-])c(-c2ccc(F)cc2)c(-c2ccccc2)c1C(N)=O.[Na+]`, the Activity in test [3] is recorded as -11%. Further, the results for the IC50 (in test [1]; with Hepatocyte; in test [2]) were 2450 nM, 0.6 nM and 3 nM, respectively. For the same compound, the inhibition in vivo at 1 mg/kg with Mus musculus amounted to 85%.
Consider `CC(C)n1c(CC[C@@H](O)C[C@@H](O)CC(=O)O)c(-c2ccc(F)cc2)c(-c2ccccc2)c1C(=O)NCc1ccc(C#N)cc1`, for which the IC50 turned out to be 650 nM in test [1], 0.7 nM in the test with Hepatocyte and 0.2 nM in test [2]. Also, the inhibition in vivo at 1 mg/kg in the test with Mus musculus is 47%.
For the compound `CC(C)c1nc(N(C)S(C)(=O)=O)nc(-c2ccc(F)cc2)c1/C=C/[C@@H](O)C[C@@H](O)CC(=O)O` [ROSUVASTATIN], the Activity in test [3] was -25%. For the same compound, the IC50 was found to be 250 nM in test [1], 0.27 nM in the test on Hepatocyte and 3.1 nM in test [2]. Besides, the inhibition in vivo at 1 mg/kg in the test on Mus musculus was determined as 82%.
`Cc1csc(CNC(=O)c2c(-c3ccccc3)c(-c3ccc(F)cc3)c(CC[C@@H](O)C[C@@H](O)CC(=O)O)n2C(C)C)n1`: the figures for the IC50 (in test [1]; in the test on Hepatocyte; in test [2]) were 1010 nM, 1.5 nM and 1.5 nM, respectively. Besides, in the test on Mus musculus, the inhibition in vivo at 1 mg/kg turned out to be 33%.
For `CC(C)n1c(CC[C@@H](O)C[C@@H](O)CC(=O)O)c(-c2ccc(F)cc2)c(-c2ccccc2)c1C(=O)Nc1ccc(C(N)=O)cc1`, the IC50 was 684 nM in test [1], 0.1 nM in the test on Hepatocyte and 0.3 nM in test [2]. Also, the inhibition in vivo at 1 mg/kg in the test on Mus musculus stood at 45%.
On to `CC(C)n1c(CC[C@@H](O)C[C@@H](O)CC(=O)O)c(-c2ccc(F)cc2)c(-c2ccc(F)cc2)c1C(=O)Nc1cccc(C(=O)N(C)C)c1`, for which the IC50 in test [1] was 549 nM; in the test on Hepatocyte, 0.2 nM; in test [2] it was 0.3 nM. Also, the inhibition in vivo at 1 mg/kg in the test on Mus musculus is 20%.
The corresponding values for `CC(C)n1c(CC[C@@H](O)C[C@@H](O)CC(=O)O)c(-c2ccc(F)cc2)c(-c2ccccc2)c1C(=O)Nc1ccc(O)cc1` are 626 nM, 0.5 nM, 0.4 nM and 48%.
Regarding `COc1ccc(CNC(=O)c2c(-c3ccccc3)c(-c3ccc(F)cc3)c(CC[C@@H](O)C[C@@H](O)CC(=O)O)n2C(C)C)cc1`, the IC50 in test [1] turned out to be 310 nM; in the test with Hepatocyte, 0.4 nM; in test [2], 0.8 nM. Also, the inhibition in vivo at 1 mg/kg in the test with Mus musculus was found to be 52%.
With `CC(C)n1c(CC[C@@H](O)C[C@@H](O)CC(=O)O)c(-c2ccc(F)cc2)c(-c2ccccc2)c1C(=O)NCc1ccccc1`, the IC50 in test [1] is 44 nM; in the test with Hepatocyte it was 0.3 nM; in test [2], 0.8 nM. In the test with Mus musculus, the inhibition in vivo at 1 mg/kg worked out at 46%.
`Cc1cc(CNC(=O)c2c(-c3ccccc3)c(-c3ccc(F)cc3)c(CC[C@@H](O)C[C@@H](O)CC(=O)O)n2C(C)C)n[nH]1`: the IC50 came to 10400 nM in test [1], 0.5 nM with Hepatocyte and 2.6 nM in test [2].
With `CC(C)n1c(CC[C@@H](O)C[C@@H](O)CC(=O)O)c(-c2ccc(F)cc2)c(-c2ccccc2)c1C(=O)Nc1ccc(C(=O)N(C)C)cc1`, the IC50 in test [1] stood at 1110 nM; in the test on Hepatocyte, 0.7 nM; in test [2] it was 1.4 nM. Further, in the test with Mus musculus, the inhibition in vivo at 1 mg/kg was determined as 10%.
Consider `COc1cccc(CNC(=O)c2c(-c3ccccc3)c(-c3ccc(F)cc3)c(CC[C@@H](O)C[C@@H](O)CC(=O)O)n2C(C)C)c1`, for which the figures for the IC50 (in test [1]; with Hepatocyte; in test [2]) were 130 nM, 0.1 nM and 1.8 nM, respectively.
On to `CC(C)n1c(CC[C@@H](O)C[C@@H](O)CC(=O)O)c(-c2ccc(F)cc2)c(-c2ccccc2)c1C(=O)NCc1ccccn1`, for which the IC50 is 472 nM in test [1], 0.1 nM with Hepatocyte and 0.8 nM in test [2]. In the test with Mus musculus, the inhibition in vivo at 1 mg/kg was found to be 39%.
On the same counts, the results for `CC(C)n1c(CC[C@@H](O)C[C@@H](O)CC(=O)O)c(-c2ccc(F)cc2)c(-c2ccccc2)c1C(=O)NCc1ccc(C(=O)O)cc1` are 7920 nM, 0.1 nM, 2.2 nM and 7%.
On to `CC(C)n1c(CC[C@@H](O)C[C@@H](O)CC(=O)O)c(-c2ccc(F)cc2)c(-c2ccccc2)c1C(=O)Nc1ccc(S(N)(=O)=O)cc1`, for which the IC50 in test [1] came out at 1790 nM; in the test with Hepatocyte, 0.3 nM; in test [2], 2.9 nM. Besides, the inhibition in vivo at 1 mg/kg in the test with Mus musculus was found to be 32%.
`CC(C)n1c(CC[C@@H](O)C[C@@H](O)CC(=O)O)c(-c2ccc(F)cc2)c(-c2ccc(F)cc2)c1C(=O)Nc1ccccc1`: the IC50 turned out to be 145 nM in test [1] and 0.4 nM in the test on Hepatocyte. Moreover, the inhibition in vivo at 1 mg/kg with Mus musculus came to 75%.
Turning to `CC(C)n1c(CC[C@@H](O)C[C@@H](O)CC(=O)O)c(-c2ccc(F)cc2)c(-c2ccccc2)c1C(=O)N(C)C`, the IC50 in test [1] is 1580 nM; with Hepatocyte, 0.9 nM; in test [2], 20 nM. Further, the inhibition in vivo at 1 mg/kg in the test with Mus musculus was 85%.
Take `CC(C)n1c(CC[C@@H](O)C[C@@H](O)CC(=O)O)c(-c2ccc(F)cc2)c(-c2ccccc2)c1C(=O)NCc1ccc(C(=O)N(C)C)cc1`: the IC50 was determined as 6520 nM in test [1], 4.9 nM with Hepatocyte and 1.2 nM in test [2]. The inhibition in vivo at 1 mg/kg in the test on Mus musculus was determined as 38%.
On to `CC(C)n1c(CC[C@@H](O)C[C@@H](O)CC(=O)O)c(-c2ccc(F)cc2)c(-c2ccccc2)c1C(=O)NCc1cccc(C(N)=O)c1`, for which the IC50 in test [1] stood at 3100 nM; with Hepatocyte it was 0.1 nM; in test [2], 1.2 nM. In the test with Mus musculus, the inhibition in vivo at 1 mg/kg is 22%.
For `CC(C)n1c(CC[C@@H](O)C[C@@H](O)CC(=O)O)c(-c2ccc(F)cc2)c(-c2ccccc2)c1C(=O)Nc1ccccc1`, the IC50 in test [1] is 229 nM; in the test on Hepatocyte it was 1 nM; in test [2] it was 1.8 nM. Moreover, the inhibition in vivo at 1 mg/kg in the test on Mus musculus was 57%.
Take `COCc1ccc(CNC(=O)c2c(-c3ccccc3)c(-c3ccc(F)cc3)c(CC[C@@H](O)C[C@@H](O)CC(=O)O)n2C(C)C)cc1`: the IC50 in test [1] is 211 nM; with Hepatocyte, 1.5 nM; in test [2] it was 0.7 nM.
As to `Cc1cnc(CNC(=O)c2c(-c3ccccc3)c(-c3ccc(F)cc3)c(CC[C@@H](O)C[C@@H](O)CC(=O)O)n2C(C)C)[nH]1`, the IC50 in test [1] is 10400 nM; in the test with Hepatocyte, 0.5 nM; in test [2] it was 3.4 nM. The inhibition in vivo at 1 mg/kg in the test with Mus musculus was determined as 11%.
